From ChEMBL document CHEMBL2331334, “Hybrid furoxanyl N-acylhydrazone derivatives as hits for the development of neglected diseases drug candidates” (Eur J Med Chem, 2013)
In brackets after ≈: the same amount, converted by molar mass.

Legend:
Trypanosoma cruzi [1] = assay: Trypanosomicidal activity against axenic epimastigote stage of Trypanosoma cruzi Tulahuen 2 assessed as growth inhibition; assay type: functional, organism-based
Method in brief: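 Tulahuen 2 epimastigotes grown axenically at 28 °C in BHI-tryptose with 5% FCS, harvested late log phase, 3×10^6/mL in 24-well plates. Compound added from DMSO stock (≤1% DMSO). Growth as A590 at day 0 and day 5; % inhibition from blank-corrected absorbances; ID50 = concentration halving absorbance relative to untreated controls.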

Trypanosoma cruzi [2] = assay: Trypanosomicidal activity against amastigote stage of Trypanosoma cruzi Tulahuen C4 transfected with beta-D-galactosidase infected in african green monkey Vero cells assessed as growth inhibition incubated 5 days prior to beta-D-galactopyranoside addition measured after 4 to 5 hrs by colorimetric assay; assay type: functional, organism-based
Method in brief: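 VERO monolayer in phenol red-free RPMI 1640 with 10% FCS, infected with 5×10^4 LacZ-transfected Tulahuen C4 trypomastigotes/well, 24 h at 37 °C, 5% CO2. Compounds added for 5 days. CPRG substrate added, 4–5 h at 37 °C, A570. Actives (>50% inhibition) retested in duplicate at 10.0–0.16; IC50 by logarithmic regression versus untreated control.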

[3] = system: Mycobacterium tuberculosis; assay: Antimycobacterial activity against Mycobacterium tuberculosis H37Rv assessed as growth inhibition after 5 days by MTT assay; assay type: functional; settings: 120 h
Method in brief: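 MTB inoculum made from 20–30-day slant growth in Tween 80/0.2% BSA, adjusted to McFarland No. 1, then diluted in 7H9GC broth (Middlebrook 7H9, glycerol, Casitone, OADC). Final inoculum about 1.2 × 10^6 CFU/mL. Compounds taken from DMSO stock to final 0.4–25 in broth, with a DMSO control. Plates run 5 days at 37 °C, then tetrazolium (MTT)–Tween 80 added for a further 24 h at 37 °C. Read-out is MIC.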

[4] = Cytotoxicity against mouse J774.1 cells assessed as cell viability after 48 hrs by MTT assay; assay type: cell-based; settings: J774.1, 48 h
Method in brief: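 J774.1 macrophages in DMEM with 4 mM L-glutamine and 10% heat-inactivated FCS, 5×10^4 cells/well, attached 48 h at 37 °C, 5% CO2. Exposed 48 h to compounds (12.5–400.0 µM) or vehicle. MTT 0.1 mg/mL final, 3 h at 37 °C; formazan dissolved in DMSO/glycine buffer pH 10.5, A560. IC50 by linear regression versus solvent control.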

[5] = Selectivity index, ratio of IC50 for mouse J774.1 cells to IC50 for amastigote stage of Trypanosoma cruzi Tulahuen C4; assay type: toxicity; settings: read-out: Ratio IC50
[6] = Selectivity index, ratio of IC50 for mouse J774.1 cells to MIC for Mycobacterium tuberculosis H37Rv; assay type: functional
Method in brief: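 Cytotoxicity: J774.1 macrophages in DMEM with 4 mM L-glutamine and 10% heat-inactivated FCS, seeded at 5 × 10^4/well, attached 48 h at 37 °C, 5% CO2. Exposed 48 h to 12.5–400.0 µM compound or vehicle. MTT at 0.1 mg/mL final for 3 h, formazan dissolved in DMSO/glycine buffer pH 10.5, A560 read. IC50 by linear regression, divided by the MIC against the same MTB strain.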

Leishmania amazonensis = assay: Leishmanicidal activity against axenic amastigote stage of Leishmania amazonensis MHOM/BR/76/LTB-012 assessed as growth inhibition after 72 hrs by MTT assay; assay type: functional, organism-based; settings: MHOM/BR/76/LTB-012, 72 h
Method in brief: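 L. amazonensis axenic amastigotes (MHOM/BR/76/LTB-012), weekly passages in MAA/20 at 32 °C, 5% CO2. Seeded in 96-well plates; compounds in DMSO at 100 to 1 final, 72 h. MTT added for 4 h, stopped with 50% isopropanol–10% SDS, 30 min agitation at room temperature, A570. Triplicate; % inhibition versus control, IC50 from several concentrations.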

[7] = Selectivity index, ratio of IC50 for mouse J774.1 cells to IC50 for axenic amastigote stage of Leishmania amazonensis MHOM/BR/76/LTB-012; assay type: toxicity; settings: read-out: Ratio IC50
Plasma = assay: Metabolic stability in human plasma at pH 3 at 40 uM after 3 hrs; assay type: ADME, cell-free; settings: pH 3, 3 h
[8] = Aqueous stability of the compound in Tris.HCl buffer at pH 7.4 at 1 mM after 24 hrs by spectrophotometric analysis; assay type: physicochemical; settings: pH 7.4, 24 h, 1000 µM
Method in brief: (§1)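 Compound from DMSO stock, 1 mM final in aqueous buffer (KCl·HCl pH 2, acetate pH 5, Tris·HCl pH 7.4 or 8.3), incubated 37 °C for 24 h. Absorbance spectrum 250–450 nm compared with a freshly prepared, unincubated solution. TLC of ethyl acetate extracts to confirm or exclude decomposition products.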

[9] = Aqueous stability of the compound in acetate buffer at pH 5 at 1 mM after 24 hrs by spectrophotometric analysis; assay type: physicochemical; settings: pH 5, 24 h, 1000 µM; method in brief: as §1
[10] = Aqueous stability of the compound in KCl.HCl buffer at pH 2 at 1 mM after 24 hrs by spectrophotometric analysis; assay type: physicochemical; settings: pH 2, 24 h, 1000 µM; method in brief: as §1
[11] = Aqueous stability of the compound in Tris.HCl buffer at pH 8.3 at 1 mM after 24 hrs by spectrophotometric analysis; assay type: physicochemical; settings: pH 8.3, 24 h, 1000 µM; method in brief: as §1
[12] = Selectivity index, ratio of IC50 for african green monkey Vero cells to IC50 for amastigote stage of Trypanosoma cruzi Tulahuen C4; assay type: toxicity, cell-based; settings: read-out: Ratio IC50

SMILES	IC50 (Trypanosoma cruzi [1])	IC50 (Trypanosoma cruzi [2])	MIC [3]	IC50 [4]	Selectivity Index [6]	also measured
Cc1c(C(=O)N/N=C/c2ccccc2)no[n+]1[O-]	151 µM	> 40.7 µM	> 102 µM	> 400 µM		
Cc1[nH]cnc1C(=O)N/N=C/c1no[n+]([O-])c1C	> 150 µM	> 40 µM	> 100 µM	> 400 µM		
Cc1c(C(=O)N/N=C/c2ccc(N(C)C)cc2)no[n+]1[O-]	> 150 µM	> 34.6 µM	> 86.5 µM	129 µM	<1.5	selectivity ratio [5]: < 3
NNC(=O)c1cnn(-c2ccccc2)c1		> 49.5 µM				
COC(=O)c1no[n+]([O-])c1C	> 50 µM	> 62.3 µM				
Cc1c(C(=O)N/N=C/c2ccc(Br)cc2)no[n+]1[O-]	> 150 µM	> 29.6 µM	> 74 µM	162 µM	<2	selectivity ratio [5]: < 5
NNC(=O)c1cccnc1 [NICOTINIC ACID HYDRAZIDE]	> 150 µM	> 73 µM				
Cc1c(C(=O)N/N=C/c2ccc([N+](=O)[O-])cc2)no[n+]1[O-]	> 150 µM	> 34.4 µM	> 85.9 µM	> 300 µM		IC50 (Leishmania amazonensis): 7.9 µM; selectivity ratio [7]: > 38
Cc1c(/C=N/NC(=O)c2cnn(-c3ccccc3)c2)no[n+]1[O-]	> 150 µM	> 32.1 µM	> 80.1 µM	295 µM	<4	
Cc1c(C(=O)N/N=C/c2ccccn2)no[n+]1[O-]	> 150 µM	> 40.5 µM	> 101 µM	> 400 µM		
O=C(N/N=C/c1c(-c2ccccc2)no[n+]1[O-])c1cccnc1	58.9 µM	> 32.4 µM	40.5 µM (≈ 12.5 µg/mL)	195 µM	5	selectivity ratio [5]: < 6
Cc1nc2ccccn2c1C(=O)N/N=C/c1ccc2no[n+]([O-])c2c1	> 150 µM	> 30.9 µM	77.2 µM (≈ 26 µg/mL)	141 µM	1.8	selectivity ratio [5]: < 4
Cc1c(C(=O)N/N=C/c2ccco2)no[n+]1[O-]	> 150 µM	> 42.4 µM	> 106 µM	> 400 µM		
Cc1c(C(=O)N/N=C/c2ccc3c(c2)OCO3)no[n+]1[O-]	> 150 µM	> 34.5 µM	> 86.2 µM	> 400 µM		
COc1cc(/C=N/NC(=O)c2no[n+]([O-])c2C)cc(OC)c1OC			> 74.4 µM	> 300 µM		
Cc1c(C(=O)N/N=C/c2ccc([N+](=O)[O-])o2)no[n+]1[O-]	50.1 µM	> 35.6 µM	44.5 µM (≈ 12.5 µg/mL)	68 µM	1.5	selectivity ratio [5]: < 2
Cc1c(/C=N/NC(=O)c2no[n+]([O-])c2C)no[n+]1[O-]	81.3 µM	> 37.5 µM	> 93.6 µM	> 400 µM		
O=C(N/N=C/c1ccc2nonc2c1)c1ccncc1	> 150 µM	> 37.5 µM	> 93.6 µM	> 400 µM		
Cc1nc2ccccn2c1C(=O)NN	> 150 µM	> 52.6 µM				IC50 (Leishmania amazonensis): 29.8 µM; selectivity ratio [7]: > 13
Cc1c(C(=O)N/N=C/c2ccc(C(=O)O)cc2)no[n+]1[O-]	> 150 µM	> 34.5 µM	> 86.2 µM	> 300 µM		

SMILES	IC50 (Trypanosoma cruzi [1])	IC50 (Trypanosoma cruzi [2])	MIC [3]	IC50 [4]	Selectivity Index [6]	also measured
Cc1c(C(=O)NN)no[n+]1[O-]	> 50 µM	> 62.3 µM				
Cc1c(/C=N/NC(=O)c2ccc3c(c2)OCO3)no[n+]1[O-]	> 150 µM	> 34.5 µM	> 86.2 µM	132 µM	<1.5	selectivity ratio [5]: < 1.5; IC50 (Leishmania amazonensis): 3.3 µM; selectivity ratio [7]: 40
COc1ccc(/C=N/NC(=O)c2no[n+]([O-])c2C)cc1OC			> 81.6 µM	> 400 µM		
Cc1c(C(=O)N/N=C/c2ccc([N+](=O)[O-])s2)no[n+]1[O-]	50 µM	> 33.7 µM	42.1 µM (≈ 12.5 µg/mL)	> 400 µM	>10	
O=C(N/N=C/c1ccc2no[n+]([O-])c2c1)c1cccnc1	35.5 µM	> 35.3 µM	44.2 µM (≈ 12.5 µg/mL)	31 µM	0.7	Stability (Plasma): Stable; selectivity ratio [5]: < 0.9; Stability [8]: Stable; Stability [9]: Stable; Stability [10]: Stable; Stability [11]: Stable
Cc1c(C(=O)N/N=C/c2ccc3no[n+]([O-])c3c2)no[n+]1[O-]	> 150 µM	> 32.9 µM	82.2 µM (≈ 25 µg/mL)	> 400 µM	>5	
NNC(=O)c1ccc2c(c1)OCO2	> 150 µM	> 55.6 µM				
Cc1nc2ccccn2c1C(=O)N/N=C/c1no[n+]([O-])c1C	> 150 µM	> 33.3 µM	> 83.3 µM	> 400 µM		IC50 (Leishmania amazonensis): 12.6 µM; selectivity ratio [7]: > 32
O=C(N/N=C/c1ccc2nonc2c1)c1cccnc1	> 150 µM	> 37.5 µM	> 93.6 µM	209 µM	<2	selectivity ratio [5]: < 5.5
Cc1c(C(=O)N/N=C/c2c(-c3ccccc3)no[n+]2[O-])no[n+]1[O-]	25.1 µM	> 30.3 µM	> 75.8 µM	> 400 µM		
Cc1c(C(=O)N/N=C/c2ccc(C(F)(F)F)cc2)no[n+]1[O-]	> 150 µM	> 31.9 µM	> 79.6 µM	> 400 µM		
O=C(N/N=C/c1c(-c2ccccc2)no[n+]1[O-])c1cnn(-c2ccccc2)c1	> 150 µM	> 26.7 µM	> 66.8 µM	41.7 µM	<0.6	
CC(=O)Nc1ccc(/C=N/NC(=O)c2no[n+]([O-])c2C)cc1	> 150 µM	> 33 µM	> 82.5 µM	235 µM	<3	
Cc1c(C(=O)N/N=C/c2ccccc2O)no[n+]1[O-]	39.8 µM	> 38.7 µM	> 95.4 µM	246 µM	<3	selectivity ratio [5]: < 6
Cc1c(C(=O)N/N=C/c2cccc(O)c2)no[n+]1[O-]	> 150 µM	> 38.2 µM	> 95.4 µM	> 400 µM		IC50 (Leishmania amazonensis): 4.5 µM; selectivity ratio [7]: > 89
NNC(=O)c1ccncc1 [ISONIAZID]	> 150 µM		0.4 µM (≈ 0.0549 µg/mL)	> 400 µM	>1000	
COc1ccc(/C=N/NC(=O)c2no[n+]([O-])c2C)cc1O			> 85.6 µM	> 400 µM		IC50 (Leishmania amazonensis): 8.3 µM; selectivity ratio [7]: > 48
Cc1[nH]cnc1C(=O)N/N=C/c1c(-c2ccccc2)no[n+]1[O-]	> 150 µM	> 32.1 µM	> 80.1 µM	> 400 µM		
CC1CS(=O)(=O)CCN1/N=C/c1ccc([N+](=O)[O-])o1 (stereo not given) [NIFURTIMOX]		10.4 µM				selectivity ratio [5]: 27; selectivity ratio [12]: 7.7
Cc1c(/C=N/NC(=O)c2cccnc2)no[n+]1[O-]	> 150 µM	> 40.5 µM	> 101 µM	> 400 µM		
